Test results reported in ChEMBL document CHEMBL4219038, “1-Thiazol-2-yl-N-3-methyl-1H-pyrozole-5-carboxylic acid derivatives as antitumor agents” (Bioorg Med Chem Lett, 2017).
Active and inactive are the calls of the source. The calls are words filed in the database; no cut-off is given here.

Columns and labels:
[1] = test system: BJAB; test: Antiproliferative activity against human BJAB cells after 4 days; assay type: functional, cell-based
[2] = test system: HCT-116; test: Cell cycle arrest in human HCT116 cells assessed as reduction in cell levels at S/G2 phase at 0.001 to 10 uM after 24 hrs by EdU-staining based high content imaging analysis; assay type: functional
How it was run: (§1)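 HCT-116 cells plated on poly-lysine-coated plates overnight, then treated 24 h with compound (DMSO stock diluted into McCoy's medium with 10% FBS). EdU labelling of newly synthesized DNA, 4% formaldehyde fixation, then high-content imaging in three fluorescent channels for total cell count, DNA content and S-phase cells. Means of three biological replicates, SEM.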

[3] = test system: HCT-116; test: Cell cycle arrest in human HCT116 cells assessed as accumulation at G0/G1 phase at 0.001 to 10 uM after 24 hrs by EdU-staining based high content imaging analysis; assay type: functional; how it was run: as §1
[4] = test system: HCT-116; test: Cell cycle arrest in human HCT116 cells assessed as reduction in cell levels at M-phase at 0.001 to 10 uM after 24 hrs by EdU-staining based high content imaging analysis; assay type: functional; how it was run: as §1
[5] = test system: HCT-116; test: Cell cycle arrest in human HCT116 cells assessed as reduction in cell levels at S-phase at 0.001 to 10 uM after 24 hrs EdU-staining based high content imaging analysis; assay type: functional; how it was run: as §1
[6] = Homo sapiens, BJAB, 96 h, read-out: EC50

SMILES	EC50 [1, 6] [µM]	further results
Cc1nn(-c2nc(-c3ccc(Cl)c(Cl)c3)c(SC(C)C)s2)c(C(=O)O)c1-c1cccc(Cl)c1	13.6	–
Cc1nn(-c2nc(-c3ccc(Cl)c(Cl)c3)c(SC(C)C)s2)c(C(=O)O)c1-c1cncnc1	22	–
Cc1nn(-c2nc(-c3ccc(Cl)c(Cl)c3)c(SC(C)C)s2)c(C(=O)O)c1-c1ccncc1	5.9	–
Cc1nn(-c2nc(-c3ccc(Cl)c(Cl)c3)c(SC(C)C)s2)c(C(=O)O)c1-c1cnn(C)c1	6.8	–
Cc1nn(-c2nc(-c3ccc(Cl)c(Cl)c3)c(SC(C)C)s2)c(C(=O)O)c1-c1ccccc1C(F)(F)F	5.2	–
COc1ccccc1-c1c(C)nn(-c2nc(-c3ccc(Cl)c(Cl)c3)c(SC(C)C)s2)c1C(=O)O	14.7	–
Cc1ccccc1-c1c(C)nn(-c2nc(-c3ccc(Cl)c(Cl)c3)c(SC(C)C)s2)c1C(=O)O	5.5	–
CCSc1sc(-n2nc(C)c(Cc3ccccc3[N+](=O)[O-])c2C(=O)O)nc1-c1ccc(Cl)c(Cl)c1	59	–
Cc1nn(-c2nc(-c3ccc(Cl)c(Cl)c3)c(SC(C)C)s2)c(C(=O)O)c1-c1cc(C(F)(F)F)cc(C(F)(F)F)c1	1.8	–
CC(=O)Nc1ccc(-c2c(C)nn(-c3nc(-c4ccc(Cl)c(Cl)c4)c(SC(C)C)s3)c2C(=O)O)cc1	139	Activity [2]: inactive; Activity [3]: inactive; Activity [4]: inactive; Activity [5]: inactive
Cc1nn(-c2nc(-c3ccc(Cl)c(Cl)c3)c(SC(C)C)s2)c(C(=O)O)c1-c1cnccn1	14	Activity [5]: Active
Cc1cccc(-c2c(C)nn(-c3nc(-c4ccc(Cl)c(Cl)c4)c(SC(C)C)s3)c2C(=O)O)c1	17	–
Cc1cc(-c2c(C)nn(-c3nc(-c4ccc(Cl)c(Cl)c4)c(SC(C)C)s3)c2C(=O)O)cc(C)n1	0.58	–
Cc1cc(C)cc(-c2c(C)nn(-c3nc(-c4ccc(Cl)c(Cl)c4)c(SC(C)C)s3)c2C(=O)O)c1	2.7	–
Cc1nn(-c2nc(-c3ccc(Cl)c(Cl)c3)c(SC(C)C)s2)c(C(=O)O)c1-c1cc(C#N)cc(C(F)(F)F)c1	3.6	–
Cc1nn(-c2nc(-c3ccc(Cl)c(Cl)c3)c(SC(C)C)s2)c(C(=O)O)c1-c1cccc(F)c1	0.9	–
Cc1nn(-c2nc(-c3ccc(Cl)c(Cl)c3)c(SC(C)C)s2)c(C(=O)O)c1-c1cccnc1	12	–
Cc1nn(-c2nc(-c3ccc(Cl)c(Cl)c3)c(SC(C)C)s2)c(C(=O)O)c1-c1ccccc1Cl	13.1	–
Cc1nn(-c2nc(-c3ccc(Cl)c(Cl)c3)c(SC(C)C)s2)c(C(=O)O)c1-c1ccc(Cl)cc1	2.5	–
Cc1cc(Cl)cc(-c2c(C)nn(-c3nc(-c4ccc(Cl)c(Cl)c4)c(SC(C)C)s3)c2C(=O)O)c1	0.663	–
Cc1nn(-c2nc(-c3ccc(Cl)c(Cl)c3)c(SC(C)C)s2)c(C(=O)O)c1-c1ccc(C(F)(F)F)cc1	3.5	–
Cc1cc(C#N)cc(-c2c(C)nn(-c3nc(-c4ccc(Cl)c(Cl)c4)c(SC(C)C)s3)c2C(=O)O)c1	4.8	–

SMILES	EC50 [1, 6] [µM]	further results
Cc1nn(-c2nc(-c3ccc4nccn4c3)c(SC(C)C)s2)c(C(=O)O)c1-c1cc(Cl)cc(Cl)c1	–	EC50 ([1]; bjab): Not Active
Cc1nn(-c2nc(-c3ccc(Cl)c(Cl)c3)c(SC(C)C)s2)c(C(=O)O)c1Cc1ccccc1[N+](=O)[O-]	20	–
COc1cc(Cl)cc(-c2c(C)nn(-c3nc(-c4ccc(Cl)c(Cl)c4)c(SC(C)C)s3)c2C(=O)O)c1	0.76	–
COc1ccc(C)cc1-c1c(C)nn(-c2nc(-c3ccc(Cl)c(Cl)c3)c(SC(C)C)s2)c1C(=O)O	9.5	–
CCOc1ncccc1-c1c(C)nn(-c2nc(-c3ccc(Cl)c(Cl)c3)c(SC(C)C)s2)c1C(=O)O	11	–
COC(=O)c1c(Cc2ccccc2[N+](=O)[O-])c(C)nn1-c1nc(-c2ccc(Cl)c(Cl)c2)cs1	377	–
Cc1nn(-c2nc(-c3ccc(Cl)c(Cl)c3)c(SC(C)C)s2)c(C(=O)O)c1-c1ccccc1	3 to 3.4	–
COc1cc(C#N)cc(-c2c(C)nn(-c3nc(-c4ccc(Cl)c(Cl)c4)c(SC(C)C)s3)c2C(=O)O)c1	5.2	–
CCSc1sc(-n2nc(C)c(Cc3ccccc3[N+](=O)[O-])c2C(=O)OC)nc1-c1ccc(Cl)c(Cl)c1	106	–
Cc1nn(-c2nc(-c3ccc(Cl)c(Cl)c3)c(SC(C)C)s2)c(C(=O)O)c1-c1cccc(C(F)(F)F)c1	22	–
Cc1nn(-c2nc(-c3cccnc3)c(SC(C)C)s2)c(C(=O)O)c1-c1cc(Cl)cc(Cl)c1	–	EC50 ([1]; bjab): Not Active
Cc1nn(-c2nc(-c3ccc(Cl)c(Cl)c3)c(SC(C)C)s2)c(C(=O)O)c1-c1cccc(Cl)c1C	5.1	–
COc1cccc(-c2c(C)nn(-c3nc(-c4ccc(Cl)c(Cl)c4)c(SC(C)C)s3)c2C(=O)O)c1	14	–
COc1cncc(-c2c(C)nn(-c3nc(-c4ccc(Cl)c(Cl)c4)c(SC(C)C)s3)c2C(=O)O)c1	21	–
CNc1cc(-c2c(C)nn(-c3nc(-c4ccc(Cl)c(Cl)c4)c(SC(C)C)s3)c2C(=O)O)ccn1	18	–
COc1cc(-c2c(C)nn(-c3nc(-c4ccc(Cl)c(Cl)c4)c(SC(C)C)s3)c2C(=O)O)cc(C(F)(F)F)c1	1.38	–
O=C(O)/C(Cc1ccccc1[N+](=O)[O-])=N\Nc1nc(-c2ccc(Cl)c(Cl)c2)cs1	–	IC50 ([1]; Homo sapiens, BJAB, 96 h): 20 µM
Cc1ccc(-c2c(C)nn(-c3nc(-c4ccc(Cl)c(Cl)c4)c(SC(C)C)s3)c2C(=O)O)cc1	3.8	–
Cc1nn(-c2nc(-c3ccc(Cl)c(Cl)c3)c(SC(C)C)s2)c(C(=O)O)c1-c1ccccc1[N+](=O)[O-]	4.7	–
Cc1nn(-c2nc(-c3ccc(Cl)c(Cl)c3)c(SC(C)C)s2)c(C(=O)O)c1-c1cncc(C#N)c1	20	–
COc1ccc(-c2c(C)nn(-c3nc(-c4ccc(Cl)c(Cl)c4)c(SC(C)C)s3)c2C(=O)O)cc1	2.1	–
COC(=O)c1c(Cc2ccccc2[N+](=O)[O-])c(C)nn1-c1nc(-c2ccc(Cl)c(Cl)c2)c(SC(C)C)s1	93	–
